NPY-Y2 PAM-ag: NPY-Y2 potentiators or agonists, primary screen, cell-based; activation, % at 3.6 µM; cells expressing NPY-Y2, potentiator/agonist read-out; hit rate 0.45% among 220,000; Neuropeptide Y receptor type 2 (Homo sapiens), P49146; in the data active means activation above about 27%;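 further: cells stimulated with NPY near EC25 plus isoproterenol at EC100; 0% = vehicle plus submaximal agonist and 100% = vehicle plus saturating agonist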
Target sequence (P49146 whole entry, looked up): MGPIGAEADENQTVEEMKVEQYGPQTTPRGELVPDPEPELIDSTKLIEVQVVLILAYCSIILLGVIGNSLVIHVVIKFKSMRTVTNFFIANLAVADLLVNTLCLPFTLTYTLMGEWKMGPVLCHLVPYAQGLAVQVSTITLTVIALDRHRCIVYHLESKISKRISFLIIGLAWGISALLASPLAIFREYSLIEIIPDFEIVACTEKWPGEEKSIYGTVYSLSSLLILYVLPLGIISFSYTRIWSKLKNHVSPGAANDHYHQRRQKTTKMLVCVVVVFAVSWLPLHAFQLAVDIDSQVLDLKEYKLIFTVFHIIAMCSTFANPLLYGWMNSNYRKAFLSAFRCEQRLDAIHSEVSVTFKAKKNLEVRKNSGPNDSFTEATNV
NPY1 pot ag: NPY-Y1 receptor potentiators or agonists, primary screen, cell-based. NPY-Y1 expressing cells, potentiator/agonist activation. activation, % at 3.6 µM. hit rate 0.37% among 220,000. AID 1304, 2008; in the data active means activation above about 33%, passing the limit was not always enough;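 further: cells stimulated with NPY at EC10 then isoproterenol at EC100; 0% = low agonist plus stimulus and 100% = saturating agonist plus stimulus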
Target sequence (P25929 whole entry, looked up): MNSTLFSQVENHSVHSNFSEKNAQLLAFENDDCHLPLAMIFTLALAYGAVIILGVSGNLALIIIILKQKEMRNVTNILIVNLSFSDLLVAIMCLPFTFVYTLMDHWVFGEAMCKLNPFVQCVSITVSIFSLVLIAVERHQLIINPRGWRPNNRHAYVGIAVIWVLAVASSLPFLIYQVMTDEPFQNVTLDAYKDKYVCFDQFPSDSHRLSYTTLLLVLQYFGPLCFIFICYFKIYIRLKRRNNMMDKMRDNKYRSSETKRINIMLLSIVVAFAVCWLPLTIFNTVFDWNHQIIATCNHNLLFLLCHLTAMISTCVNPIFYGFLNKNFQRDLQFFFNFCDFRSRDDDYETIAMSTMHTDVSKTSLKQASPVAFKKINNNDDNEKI
NPY Y1 blocker: NPY-Y1 receptor antagonists, primary screen, cell-based; hit rate 1% among 200,000; inhibition, % at 3.6 µM; Neuropeptide Y receptor type 1 (Homo sapiens), P25929; HEK293-CNG Y1 cells, membrane potential fluorescence; NPY at EC95, then isoproterenol; AID 1040, 2008;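 active means inhibition above the campaign mean inhibition of all tested compounds plus 3 SD, cut at about 20% in these data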;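 further: 0% = DMSO wells given NPY plus isoproterenol and 100% = isoproterenol alone without NPY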
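Test system – HEK293 Y1/CNG channel cell line · Also added – NPY agonist 25 nM, then isoproterenol 1 µM plus Ro 20-1724 25 µM · Compound dosing – one concentration, 3.6 µM, in 0.4% DMSO · Schedule – compound incubation 1 h at room temperature, readout 45 min post-stimulation · Technique – fluorescence, membrane potential probe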
NPY Y2 blocker: NPY-Y2 receptor antagonists, primary screen, cell-based | inhibition, % at 2.7 µM | NPY-Y2 expressing cells, antagonist mode | AID 793, 2007 | Neuropeptide Y receptor type 2 (Homo sapiens), P49146 | hit rate 0.99% among 140,000;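 further: 0% = vehicle with agonist challenge and 100% = reference antagonist with challenge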
INS promoter inh: inhibitors of insulin promoter-driven GFP, primary screen, imaging, TRM-6 cells, eGFP reporter, cell count; AID 1273, 2008; hit rate 0.9% among 130,000; reporter expression induced with tamoxifen; inhibition, % at 2 µM;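 active means inhibition above the mean plus 3 SD, with well images judged a real hit on visual review, cut at about 60% in these data, passing the limit was not always enough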
Ins promoter up: insulin promoter activators in MIN6 cells, imaging, high-content screening, mouse beta cells. hit rate 0.3% among 190,000. z-score at 5 µM. MIN6 insulin promoter-GFP reporter; stronger effect = higher value. AID 1625, 2009;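 active means z-score above 3 at 5 µM with at least 500 cells counted in the well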
NPY1 antag conf: NPY-Y1 receptor antagonists, retest of hits, confirmation, HEK293-CNG cells, membrane potential fluorescence, triplicate | shares compounds with NPY Y1 blocker | inhibition, % at 3.6 µM | hit rate 21% among 1,200 | cAMP; NPY challenge against isoproterenol-raised cAMP | AID 1254, 2008; in the data active means inhibition above about 20%;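 further: 0% = vehicle with agonist plus stimulus and 100% = stimulus alone without agonist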
NPY2 antag ctr: NPY-Y2 receptor antagonists, selectivity check, confirmation, counter-screen for NPY-Y1 antagonist project, HEK293-CNG cells, membrane potential fluorescence, triplicate. shares compounds with NPY Y1 blocker. antagonism; cells given NPY, then isoproterenol. inhibition, % at 3.6 µM. hit rate 28% among 1,200;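 further: 0% = DMSO with agonist challenge and 100% = reference antagonist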
* = called active by the depositor; x = not tested or not shown. Rows were chosen to be rich in hits. Some 2.5% of all compounds tested hit in one or more screens of this group. Unless noted, no stated cut-off is given here; in the data, active means inhibition above about 17%; inactive means the rest.

SMILES | NPY-Y2 PAM-ag | NPY1 pot ag | NPY Y1 blocker | NPY Y2 blocker | INS promoter inh | Ins promoter up | NPY1 antag conf | NPY2 antag ctr
COc1ccc(O)c(C2=Nc3ccccc3N=C(c3ccco3)C2)c1 | 7.0 | -15.8 | 3.2 | 9.5 | -40.0 | -0.01 | x | x
O=C(NNC1CC(=O)N(c2ccccc2)C1=O)c1ccc(COc2ccccc2Cl)o1 (configuration not stated) | -8.0 | -2.6 | -4.4 | 1.6 | x | 0.36 | x | x
O=C(c1cc2ccccc2cc1OCC(O)CN1CCCCC1)N1CCCCC1 (configuration not stated) | -2.4 | -1.6 | 6.0 | 7.2 | x | 0.51 | x | x
COc1cccc(CNC23CC4CC(CC(C4)C2)C3)c1OCc1ccccc1 | -22.7 | -89.6 | 164.8* | x | x | -1.57 | 114.2* | 84.2*
CCOc1cc(/C=C2\CCC/C(=C\c3cc(Cl)c(O)c(OCC)c3)C2=O)cc(Cl)c1O | -43.9 | -55.3 | 44.0* | 16.5 | -13.2 | 0.88 | 45.2* | 44.0*
Cc1cc(NCCCn2ccnc2)n2nc(C)c(-c3ccccc3)c2n1 | 12.7 | -7.7 | -4.2 | 3.3 | 73.3 | x | x | x
Cc1ccc(C(=O)c2c(NC(=O)c3ccccc3C)sc(C)c2C)cc1 | -31.2 | -65.6 | 22.9* | 3.2 | -7.7 | -0.16 | 17.3 | 35.6*
O=C(NCC(=O)N1CC(O)CC1C(=O)N1CCCC1C(=O)OCc1ccccc1)OCc1ccccc1 (configuration not stated) | -0.8 | -3.1 | -0.9 | x | -33.3 | -0.11 | x | x
O=C(NCc1nc(-c2ccccc2)no1)c1ccc2c(c1)OCO2 | -3.1 | -34.4 | 22.1* | 6.2 | 58.8 | 0.88 | 13.3 | 10.4
C/C(=N\NC(=O)c1ccccc1)c1ccc(C)c([N+](=O)[O-])c1 | 6.6 | -1.8 | 1.8 | 2.5 | x | -0.01 | x | x
O=C(NNC(=O)C1CCN(c2ncccn2)CC1)c1ccncc1 | 8.1 | 21.4 | 3.2 | x | x | 0.38 | x | x
COc1ccc(C(=O)N2CCn3c2nc2ccccc23)cc1 | -7.4 | 15.7 | -0.2 | x | 12.2 | 0.08 | x | x
CCn1nnnc1SCC(=O)N1CCOCC1 | -3.0 | -5.6 | 0.0 | 1.3 | -2.7 | -0.59 | x | x
Clc1ccc(CNc2nc(CN3CCOCC3)nc3scc(-c4ccccc4)c23)cc1 | -22.7 | -42.6 | 22.3* | 13.4 | 6.7 | 0.26 | 21.7* | 18.2*
COc1ccc(C(=O)n2c(-c3ccco3)nc3ccccc32)cc1 | -16.7 | -30.1 | 22.6* | 6.6 | 41.2 | 0.61 | 8.5 | 13.9
CCOC(=O)c1c(NC(=O)c2ccco2)n(C2CCCCC2)c2nc3ccccc3nc12 | 7.8 | 2.6 | 24.7* | 10.0 | -40.5 | -0.36 | -2.8 | -2.4
O=C(Nc1ccc(C(=O)N2CCCC2)cc1)c1ccccc1F | 13.6 | 10.7 | -1.6 | 1.7 | -437.5 | -0.38 | x | x
COc1ccc(Nc2ccc(C(=O)O)cc2[N+](=O)[O-])cc1 | 2.8 | -20.6 | 22.3* | 6.0 | -4.8 | 0.36 | 3.9 | 9.0
COc1cc(C(=O)N/N=C/c2sccc2C)cc(OC)c1OC | -5.2 | 0.6 | 50.2* | x | -233.3 | -0.87 | 2.6 | 12.0
CCC(C)(C)n1nnnc1C(c1cccnc1)N1CCN(c2cccc(C(F)(F)F)c2)CC1 (configuration not stated) | -7.4 | 2.2 | 25.4* | 16.6 | -24.3 | 1.87 | 14.3 | 8.1
N/C(=N\OC(=O)Cc1cccs1)c1ccc([N+](=O)[O-])cc1 | -1.4 | 27.9 | 24.2* | 2.5 | -34.6 | -0.54 | 2.1 | 6.0
COc1ccc(CN2C(=O)CCCc3ccccc32)cc1 | 14.0 | -8.1 | -1.0 | x | x | -0.24 | x | x
S=c1[nH]ccn1-c1ccccc1Cl | -0.5 | -9.9 | x | x | x | 0.12 | x | x
CC(=O)c1c(OC(=O)c2ccc(C)cc2)c2ccccc2n1C | -27.2 | -30.1 | 33.7* | 14.5 | 100.0* | 0.43 | 12.7 | 12.8
CC1CCN(CCCNC(=O)c2cn(C)c3ccc(S(=O)(=O)N4CCCC4)cc3c2=O)CC1 | -0.1 | 3.0 | 28.2* | 1.1 | 31.2 | 0.65 | -1.9 | 1.1
SMILES | NPY-Y2 PAM-ag | NPY1 pot ag | NPY Y1 blocker | NPY Y2 blocker | INS promoter inh | Ins promoter up | NPY1 antag conf | NPY2 antag ctr
CCC(C)(C)n1nnnc1C(c1ccncc1)N1CCN(c2cccc(OC)c2)CC1 (configuration not stated) | -3.1 | -13.8 | 12.7 | 4.2 | 5.3 | -0.42 | x | x
COc1ccc(-c2nc(C(F)(F)F)c(OC)o2)cc1OC | 0.7 | -7.6 | 7.4 | 5.4 | -31.4 | -0.02 | x | x
C=CCSc1nc2ccccc2n1Cc1nnc(-c2cccs2)o1 | -3.5 | -8.0 | -0.2 | 3.5 | x | 0.09 | x | x
CC(C)[C@H](Nc1ccc(C(F)(F)F)cc1[N+](=O)[O-])C(=O)O | -11.8 | -15.6 | x | x | x | 0.04 | x | x
CCN(CC(O)COc1ccc(OCC(O)CN(CC)C2CCCCC2)cc1)C1CCCCC1 (configuration not stated) | -10.7 | -53.0 | 21.5* | 9.5 | 19.1 | x | 5.6 | 31.9*
COc1cc2c(cc1OC)C(c1cccs1)N(C(=S)NC(C)C)CC2 (configuration not stated) | -12.0 | -11.8 | 29.9* | x | x | 0.36 | 10.3 | 5.5
COc1ccc(OC)c(C(c2nnnn2C2CCCC2)N2CCN(c3ccccc3F)CC2)c1 (configuration not stated) | -19.3 | 5.9 | 21.9* | 12.9 | -7.1 | -4.67 | 6.5 | 7.9
O=C(Nc1ccccc1)C1=C[C@H](c2csc3ccccc23)C[C@H](OCc2ccc(CO)cc2)O1 | -14.5 | -2.6 | 25.5* | x | x | -1.04 | 8.7 | 8.4
CC1CCN(C(=O)CSc2nc3ccccc3c(=O)n2Cc2ccc3c(c2)OCO3)CC1 | -19.5 | -42.9 | 20.7* | 11.7 | 3.3 | 0.03 | 3.5 | 6.0
CCCC(=O)n1nc(-c2cccnc2)nc1NCc1ccccc1 | 5.8 | 27.4 | -1.9 | x | x | 0.66 | x | x
Cc1[nH]nc2c1C(c1ccsc1C)C(C#N)=C(N)O2 (configuration not stated) | 13.8 | 33.2 | -1.4 | 1.6 | -5.7 | -0.56 | x | x
O=C(COC(=O)c1cccc(O)c1)NCc1ccc2c(c1)OCO2 | -12.7 | -20.4 | x | x | x | -0.17 | x | x
CCCCOC(=O)c1ccc(NC(=O)c2c(Cl)ccc(Cl)c2OC)cc1 | -20.9 | -33.4 | 24.1* | 8.2 | -37.5 | x | 17.4 | 14.2
CN(C)S(=O)(=O)c1cccc(NC(=O)COC(=O)c2cc(=O)c3ccccc3o2)c1 | -7.7 | 8.5 | x | x | x | 0.08 | x | x

Compound activity as filed in PubChem BioAssay.
